# Test results from ChEMBL document CHEMBL1126857, “14 beta-[(p-nitrocinnamoyl)amino]morphinones, 14 beta-[(p-nitrocinnamoyl)amino]-7,8-dihydromorphinones, and their codeinone analogues: synthesis and receptor activity” (J Med Chem, 1993).
# Tested on: not listed separately
# Assay: Bmax value expressed in (f mol bound)/mg of protein
# How it was run: (§1)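 Bovine striatal membranes (10 mg protein) pretreated 60 min at 25 °C with or without 20 nM ligand in 50 mM Tris-HCl pH 7.5, then washed by centrifugation five times. [3H]DAMGO saturation, 0.05–6.4 nM, 60 min at 25 °C, then filtration. Nonspecific binding with 10 μM naloxone; Bradford protein. Kd/Bmax by nonlinear regression; triplicate, three experiments.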
row,Compound,Bmax (fM bound (mg of protein)-1)
1,C[C@@]12Oc3c(O)ccc4c3C13CCN(CC1CC1)C(C4)[C@]3(NC(=O)/C=C/c1ccc([N+](=O)[O-])cc1)CCC2=O (some centres not stated),100

# Target: not listed separately
# Assay: Tested for its binding effect on [3H]- DAMGO in bovine striatal membrane at 20 nM
# Assay type: functional, cell membranes, Bos taurus, Striatum
# How it was run: as §1
row,Compound,Kd
1,C[C@@]12Oc3c(O)ccc4c3C13CCN(CC1CC1)C(C4)[C@]3(NC(=O)/C=C/c1ccc([N+](=O)[O-])cc1)CCC2=O (some centres not stated),0.82 nM

# Target: Mu-type opioid receptor (Bos taurus, UniProt P79350)
# Assay: Binding affinity against mu opioid receptor from calf frontal cortex.
# How it was run: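 Calf frontal cortex membranes (10 mg wet weight), prewashed and preincubated 15 min at 37 °C, in 50 mM Tris-HCl pH 7.5 with 10 mM MgSO4 and 0.5 mM EDTA. Competition against 0.8 nM [3H]DAMGO at eight ligand concentrations, 30 min at 37 °C, in triplicate. Nonspecific binding with 1 μM naloxone. Filtration, then scintillation counting; IC50 taken.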
# Mu-type opioid receptor, sequence (P79350 whole entry): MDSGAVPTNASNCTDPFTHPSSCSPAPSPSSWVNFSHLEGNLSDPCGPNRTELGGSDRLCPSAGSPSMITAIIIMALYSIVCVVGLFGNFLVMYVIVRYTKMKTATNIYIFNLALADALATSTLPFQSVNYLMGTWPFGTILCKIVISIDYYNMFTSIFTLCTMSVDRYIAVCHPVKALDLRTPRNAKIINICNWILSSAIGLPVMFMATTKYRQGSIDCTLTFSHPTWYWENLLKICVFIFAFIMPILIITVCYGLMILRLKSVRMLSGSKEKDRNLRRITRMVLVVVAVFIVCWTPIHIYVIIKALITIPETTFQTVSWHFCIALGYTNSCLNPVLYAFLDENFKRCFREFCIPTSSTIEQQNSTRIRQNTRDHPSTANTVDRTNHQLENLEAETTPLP
row,Compound,IC50
1,COc1ccc2c3c1O[C@@]1(C)C(=O)C=C[C@@]4(NC(=O)/C=C/c5ccc([N+](=O)[O-])cc5)C(C2)N(C)CCC314 (some centres not stated),36.2 nM
2,COc1ccc2c3c1O[C@@]1(C)C(=O)C=C[C@@]4(NC(=O)/C=C/c5ccc([N+](=O)[O-])cc5)C(C2)N(CC2CC2)CCC314 (some centres not stated),36.8 nM
3,COc1ccc2c3c1O[C@H]1C(=O)CC[C@@]4(NC(=O)/C=C/c5ccc([N+](=O)[O-])cc5)C(C2)N(C)CCC314 (some centres not stated),0.44 nM
4,CN1CCC23c4c5ccc(O)c4O[C@H]2C(=O)C=C[C@@]3(NC(=O)/C=C/c2ccc([N+](=O)[O-])cc2)C1C5 (some centres not stated),1.45 nM
5,COc1ccc2c3c1O[C@H]1C(=O)C=C[C@@]4(NC(=O)/C=C/c5ccc([N+](=O)[O-])cc5)C(C2)N(CC2CC2)CCC314 (some centres not stated),1.45 nM
6,CN1CC[C@]23c4c5ccc(O)c4O[C@H]2C(=O)CC[C@@]3(NC(=O)/C=C/c2ccc([N+](=O)[O-])cc2)[C@H]1C5,0.28 nM
7,O=C(/C=C/c1ccc([N+](=O)[O-])cc1)N[C@@]12CCC(=O)[C@@H]3Oc4c(O)ccc5c4[C@@]31CCN(CC1CC1)[C@@H]2C5,0.87 nM
8,CN1CCC23c4c5ccc(O)c4O[C@@]2(C)C(=O)C=C[C@@]3(NC(=O)/C=C/c2ccc([N+](=O)[O-])cc2)C1C5 (some centres not stated),0.8 nM
9,COc1ccc2c3c1O[C@@]1(C)C(=O)CC[C@@]4(NC(=O)/C=C/c5ccc([N+](=O)[O-])cc5)C(C2)N(CC2CC2)CCC314 (some centres not stated),32 nM
10,COc1ccc2c3c1O[C@H]1C(=O)C=C[C@@]4(NC(=O)/C=C/c5ccc([N+](=O)[O-])cc5)C(C2)N(C)CCC314 (some centres not stated),1.01 nM
11,C[C@@]12Oc3c(O)ccc4c3C13CCN(CC1CC1)C(C4)[C@]3(NC(=O)/C=C/c1ccc([N+](=O)[O-])cc1)CCC2=O (some centres not stated),0.52 nM
12,O=C(/C=C/c1ccc([N+](=O)[O-])cc1)N[C@@]12C=CC(=O)[C@@H]3Oc4c(O)ccc5c4C31CCN(CC1CC1)C2C5 (some centres not stated),7.8 nM
13,C[C@@]12Oc3c(O)ccc4c3C13CCN(CC1CC1)C(C4)[C@]3(NC(=O)CCc1ccc([N+](=O)[O-])cc1)CCC2=O (some centres not stated),24 nM
14,COc1ccc2c3c1O[C@@]1(C)C(=O)CC[C@@]4(NC(=O)/C=C/c5ccc([N+](=O)[O-])cc5)C(C2)N(C)CCC314 (some centres not stated),104 nM
15,C[C@@]12Oc3c(O)ccc4c3C13CCN(CC1CC1)C(C4)[C@]3(NC(=O)/C=C/c1ccc([N+](=O)[O-])cc1)C=CC2=O (some centres not stated),1.88 nM
